Data set [1] in a line: Volume of distribution at steady state Sprague-Dawley rat at 1 mg/kg, iv. On the set-up: dose 1 mg/kg, route intravenous. The format is ADME, organism-based. Particulars: in vivo, read-out: Vdss.
The test system of data set [2] is T-cell. Put plainly: Inhibition of T cell activation in human mixed lymphocyte reaction. The class given is functional, cell-based.
The target in data set [3] is T1, Tyrosine-protein kinase JAK3 (Homo sapiens, UniProt P52333).
T1 sequence (P52333 whole entry): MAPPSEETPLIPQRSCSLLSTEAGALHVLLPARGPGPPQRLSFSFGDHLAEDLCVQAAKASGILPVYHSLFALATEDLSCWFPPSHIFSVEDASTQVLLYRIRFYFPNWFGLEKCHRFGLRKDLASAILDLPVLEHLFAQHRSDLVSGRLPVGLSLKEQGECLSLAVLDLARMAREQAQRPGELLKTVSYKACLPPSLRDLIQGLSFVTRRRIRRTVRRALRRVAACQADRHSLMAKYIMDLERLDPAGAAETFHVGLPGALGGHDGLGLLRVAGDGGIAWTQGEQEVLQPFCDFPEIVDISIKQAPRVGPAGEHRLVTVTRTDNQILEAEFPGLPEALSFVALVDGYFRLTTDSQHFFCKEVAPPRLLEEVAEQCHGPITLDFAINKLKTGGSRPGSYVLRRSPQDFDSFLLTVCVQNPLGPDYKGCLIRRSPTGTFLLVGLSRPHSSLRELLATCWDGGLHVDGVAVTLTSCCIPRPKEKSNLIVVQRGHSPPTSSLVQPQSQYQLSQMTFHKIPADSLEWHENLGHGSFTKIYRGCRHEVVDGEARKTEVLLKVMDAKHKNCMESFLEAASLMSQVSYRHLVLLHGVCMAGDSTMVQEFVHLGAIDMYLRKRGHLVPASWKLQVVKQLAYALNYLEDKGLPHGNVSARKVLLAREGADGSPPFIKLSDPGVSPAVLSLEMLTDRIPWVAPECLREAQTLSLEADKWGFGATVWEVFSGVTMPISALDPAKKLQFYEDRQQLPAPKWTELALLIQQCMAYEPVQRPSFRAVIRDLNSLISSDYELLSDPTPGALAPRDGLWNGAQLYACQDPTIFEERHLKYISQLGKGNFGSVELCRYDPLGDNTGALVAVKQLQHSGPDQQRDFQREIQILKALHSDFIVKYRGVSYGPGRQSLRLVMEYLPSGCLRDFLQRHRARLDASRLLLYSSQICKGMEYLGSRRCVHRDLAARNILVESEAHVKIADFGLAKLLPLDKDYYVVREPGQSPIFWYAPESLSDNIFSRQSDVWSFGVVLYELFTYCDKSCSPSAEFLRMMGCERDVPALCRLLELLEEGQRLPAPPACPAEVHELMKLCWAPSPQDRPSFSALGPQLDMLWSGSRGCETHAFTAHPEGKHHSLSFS
The data set is described as follows: Inhibition of JAK3.

The nature of data set [4]: Clearance in Sprague-Dawley rat at 1 mg/kg, iv. The format is ADME, organism-based. On the set-up: dose 1 mg/kg, route intravenous. Particulars: in vivo.
The next data set concerns the target Activated CDC42 kinase 1 (Homo sapiens, UniProt Q07912). Put plainly: Inhibition of Ack1.
Data set [5] in a line: (§1) Half life in Sprague-Dawley rat at 1 mg/kg, iv. The format is ADME, organism-based. On the set-up: dose 1 mg/kg, route intravenous. Particulars: Sprague-Dawley, in vivo.
In data set [6] the test system is T-cell. The data set is described as follows: Inhibition of anti-CD3/CD28-induced IL2 secretion in human T cells. The format is functional, cell-based. The method, boiled down:
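Human T cells stimulated with anti-CD3/CD28, with IL-2 secretion as read-out. IC50 determined.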

For data set [7], the target named is Vascular endothelial growth factor receptor 2 (Homo sapiens, UniProt P35968). Put plainly: Inhibition of KDR.
The target in data set [8] is Tyrosine-protein kinase Lck (Homo sapiens, UniProt P06239). The data set is described as follows: Inhibition of Lck by HTRF assay.
A further data set relates to Rattus norvegicus. The description is as §1. The format is ADME, organism-based. On the set-up: dose 1 mg/kg, route intravenous. The note with it: in vivo.

Chain of Activated CDC42 kinase 1 (Q07912 whole entry): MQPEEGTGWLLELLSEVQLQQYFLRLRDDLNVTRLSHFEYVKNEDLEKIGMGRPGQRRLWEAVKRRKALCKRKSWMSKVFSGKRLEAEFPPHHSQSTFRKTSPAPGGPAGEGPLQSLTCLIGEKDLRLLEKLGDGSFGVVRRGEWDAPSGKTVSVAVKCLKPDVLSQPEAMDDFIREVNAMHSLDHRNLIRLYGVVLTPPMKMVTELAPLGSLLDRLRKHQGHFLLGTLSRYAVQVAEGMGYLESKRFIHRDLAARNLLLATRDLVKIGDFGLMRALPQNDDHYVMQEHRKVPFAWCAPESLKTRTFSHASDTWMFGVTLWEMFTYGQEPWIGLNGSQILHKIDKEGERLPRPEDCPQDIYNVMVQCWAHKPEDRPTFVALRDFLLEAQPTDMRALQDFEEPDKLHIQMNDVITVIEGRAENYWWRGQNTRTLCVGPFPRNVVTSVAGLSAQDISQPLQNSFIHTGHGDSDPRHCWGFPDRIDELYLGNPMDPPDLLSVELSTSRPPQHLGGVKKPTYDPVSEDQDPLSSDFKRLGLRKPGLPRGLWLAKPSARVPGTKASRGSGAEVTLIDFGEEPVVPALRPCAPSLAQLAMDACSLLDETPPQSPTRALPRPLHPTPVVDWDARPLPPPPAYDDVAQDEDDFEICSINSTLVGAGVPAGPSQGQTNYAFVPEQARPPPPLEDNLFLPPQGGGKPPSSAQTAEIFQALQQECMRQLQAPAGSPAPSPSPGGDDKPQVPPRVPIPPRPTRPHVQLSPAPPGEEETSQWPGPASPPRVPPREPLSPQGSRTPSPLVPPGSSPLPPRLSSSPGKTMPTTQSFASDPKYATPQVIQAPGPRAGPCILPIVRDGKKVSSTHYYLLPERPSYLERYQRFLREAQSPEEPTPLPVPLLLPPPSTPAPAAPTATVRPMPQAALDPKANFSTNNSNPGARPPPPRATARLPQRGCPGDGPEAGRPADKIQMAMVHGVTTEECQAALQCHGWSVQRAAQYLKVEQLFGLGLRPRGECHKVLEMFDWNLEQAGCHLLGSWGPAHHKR
Chain of Vascular endothelial growth factor receptor 2 (P35968 whole entry): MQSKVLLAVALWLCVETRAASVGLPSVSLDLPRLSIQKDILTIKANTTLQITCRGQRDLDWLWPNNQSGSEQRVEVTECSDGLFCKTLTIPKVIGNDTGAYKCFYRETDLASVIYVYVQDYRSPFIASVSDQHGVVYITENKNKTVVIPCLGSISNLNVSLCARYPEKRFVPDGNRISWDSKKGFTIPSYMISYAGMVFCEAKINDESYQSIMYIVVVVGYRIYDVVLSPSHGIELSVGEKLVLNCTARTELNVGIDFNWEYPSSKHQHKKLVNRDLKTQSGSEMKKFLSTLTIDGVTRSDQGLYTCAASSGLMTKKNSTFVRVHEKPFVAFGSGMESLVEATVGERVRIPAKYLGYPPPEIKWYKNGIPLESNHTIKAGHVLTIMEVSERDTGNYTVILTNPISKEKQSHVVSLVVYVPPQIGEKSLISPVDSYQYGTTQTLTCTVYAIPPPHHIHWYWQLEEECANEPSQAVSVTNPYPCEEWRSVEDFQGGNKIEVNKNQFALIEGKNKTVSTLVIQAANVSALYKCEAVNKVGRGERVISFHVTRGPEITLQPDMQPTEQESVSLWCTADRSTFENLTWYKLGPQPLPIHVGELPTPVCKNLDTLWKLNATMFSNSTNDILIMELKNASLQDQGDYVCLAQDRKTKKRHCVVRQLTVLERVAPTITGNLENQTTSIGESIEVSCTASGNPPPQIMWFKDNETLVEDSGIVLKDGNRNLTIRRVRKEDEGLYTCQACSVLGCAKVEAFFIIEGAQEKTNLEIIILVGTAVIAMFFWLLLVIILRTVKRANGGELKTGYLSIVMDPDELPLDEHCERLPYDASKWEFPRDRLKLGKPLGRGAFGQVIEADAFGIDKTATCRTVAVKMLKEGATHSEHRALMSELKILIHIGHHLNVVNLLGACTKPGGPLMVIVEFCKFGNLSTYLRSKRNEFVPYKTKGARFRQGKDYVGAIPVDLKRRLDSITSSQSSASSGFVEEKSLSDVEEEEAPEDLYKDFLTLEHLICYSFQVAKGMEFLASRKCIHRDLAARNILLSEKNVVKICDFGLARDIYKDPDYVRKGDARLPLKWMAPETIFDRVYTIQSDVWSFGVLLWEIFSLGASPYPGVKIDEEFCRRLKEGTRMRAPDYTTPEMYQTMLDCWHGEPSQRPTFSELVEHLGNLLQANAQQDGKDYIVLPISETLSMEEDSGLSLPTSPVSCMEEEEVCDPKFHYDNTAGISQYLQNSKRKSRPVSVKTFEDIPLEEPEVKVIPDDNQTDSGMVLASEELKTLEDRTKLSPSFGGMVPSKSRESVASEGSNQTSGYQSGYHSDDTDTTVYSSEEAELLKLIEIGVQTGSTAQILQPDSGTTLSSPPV
Chain of Tyrosine-protein kinase Lck (P06239 whole entry): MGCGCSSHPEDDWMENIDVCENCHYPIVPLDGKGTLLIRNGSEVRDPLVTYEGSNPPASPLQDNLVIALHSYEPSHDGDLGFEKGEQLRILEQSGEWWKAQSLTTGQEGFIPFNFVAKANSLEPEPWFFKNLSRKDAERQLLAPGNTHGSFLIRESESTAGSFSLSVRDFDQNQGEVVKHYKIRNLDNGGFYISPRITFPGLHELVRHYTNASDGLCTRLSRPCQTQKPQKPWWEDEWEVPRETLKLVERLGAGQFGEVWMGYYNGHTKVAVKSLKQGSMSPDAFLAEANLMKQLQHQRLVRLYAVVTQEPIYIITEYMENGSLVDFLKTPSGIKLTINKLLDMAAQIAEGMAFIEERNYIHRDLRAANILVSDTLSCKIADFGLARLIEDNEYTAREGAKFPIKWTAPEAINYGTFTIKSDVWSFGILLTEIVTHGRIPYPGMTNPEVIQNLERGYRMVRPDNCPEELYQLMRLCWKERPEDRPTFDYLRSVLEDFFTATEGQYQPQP

Regarding `c1ccc(-c2oc3nccc(NCCN4CCNCC4)c3c2-c2ccccc2)cc1`, in [1], the Vd was found to be 2.3 L/kg. Also, the IC50 with T-cell [2] was found to be 620 nM; in [3] it was 140 nM; against Activated CDC42 kinase 1 it was 420 nM; with T-cell [6], 1200 nM; in [7], 360 nM. The molecule further showed a clearance in [4] of 20 mL/min/kg. This molecule also gave a half-life in data set [5] of 1.5 h.
`c1ccc(-c2c(-c3ccc(OCCn4ccnc4)cc3)oc3nccc(NCCN4CCNCC4)c23)cc1`: in data set [1], the Vd stood at 7.2 L/kg. The 50% inhibitory concentration (IC50) in the data set on T-cell [2] turned out to be 57 nM; in data set [3] it was 25 nM; at Activated CDC42 kinase 1 it was 84 nM; in the data set on T-cell [6], 470 nM; in data set [7], 160 nM. Besides, the clearance in [4] is 192 mL/min/kg. In addition, the half-life in data set [5] is 0.8 h.
Regarding `c1ccc(-c2c(-c3ccc(OCCN4CCOCC4)cc3)oc3nccc(NCCN4CCNCC4)c23)cc1`, the Vd in data set [1] was 4.7 L/kg. Further, the 50% inhibitory concentration (IC50) with T-cell [2] is 14 nM; in [3], 32 nM; against Activated CDC42 kinase 1, 150 nM; in the data set on T-cell [6], 130 nM; in data set [7], 57 nM. The same molecule gave a clearance in data set [4] of 128 mL/min/kg. The same molecule had a half-life in data set [5] of 5.3 h.
With `c1ccc(-c2oc3nccc(NC[C@@H]4CCCO4)c3c2-c2ccccc2)cc1`, the IC50 in the data set with T-cell [2] was determined as 4000 nM; in data set [8] it was 2100 nM; in data set [3] it was 26 nM; at Activated CDC42 kinase 1 it was 110 nM; in the data set with T-cell [6], 5200 nM; in data set [7], 4200 nM.
For `c1ccc(-c2c(-c3ccc(OCCN4CCCCC4)cc3)oc3nccc(NCCc4cccnc4)c23)cc1`, the concentration for half-maximal inhibition (IC50) in data set [3] was 37 nM; against Activated CDC42 kinase 1, 20 nM; in data set [7], 370 nM.
With `c1ccc(-c2oc3ncnc(NCCN4CCNCC4)c3c2-c2ccccc2)cc1`, the IC50 in the data set with T-cell [6] amounted to 710 nM; in data set [7] it was 2600 nM.
As for `c1ccc(-c2c(-c3ccc(OCCN4CCCC4)cc3)oc3nccc(NCCN4CCNCC4)c23)cc1`, the IC50 in the data set with T-cell [2] came out at 170 nM; in data set [3] it was 110 nM; on Activated CDC42 kinase 1, 170 nM; with T-cell [6] it was 650 nM; in data set [7], 210 nM.
For the molecule `c1ccc(-c2c(-c3ccc(OCCN4CCCCC4)cc3)oc3nccc(NCCCn4ccnc4)c23)cc1`, the figures for the half-inhibitory concentration (IC50) (in data set [3]; on Activated CDC42 kinase 1; in data set [7]) were 1400 nM, 930 nM and 1700 nM, respectively.
`c1ccc(-c2c(-c3ccc(OCCN4CCCCC4)cc3)oc3nccc(NCCN4CCNCC4)c23)cc1`: the Vd in [1] turned out to be 60 L/kg. The half-maximal inhibitory concentration (IC50) in the data set with T-cell [2] worked out at 61 nM; in data set [8], 29 nM; in data set [3], 71 nM; against Activated CDC42 kinase 1 it was 120 nM; in the data set with T-cell [6], 510 nM; in [7], 100 nM. Besides, in [4], the clearance is 188 mL/min/kg. In [5], this molecule gave a half-life of 4.7 h.
In the case of `c1ccc(-c2c(-c3ccc(OCCN4CCCCC4)cc3)oc3nccc(NCCc4ccncc4)c23)cc1`, the half-maximal inhibitory concentration (IC50) in data set [8] was determined as 1600 nM; in [3], 80 nM; on Activated CDC42 kinase 1, 180 nM; in [7], 4700 nM.
As to `CC(C)N(CCOc1ccc(-c2oc3nccc(NCCN4CCNCC4)c3c2-c2ccccc2)cc1)C(C)C`, the IC50 in the data set with T-cell [2] stood at 18 nM; in data set [8], 19 nM; in data set [3] it was 44 nM; against Activated CDC42 kinase 1, 180 nM; in the data set with T-cell [6], 250 nM; in data set [7], 67 nM. Further, in the data set on Rattus norvegicus, the t1/2 came out at 3.1 h.

In general, IC50 refers to the concentration needed to halve the response being measured. A low value points to greater potency. Usually clearance stands for a measure of how efficiently the substance is removed, as volume per time. By half-life is commonly meant the time needed for the level to fall by half in the phase considered.

For the origin of these results see ChEMBL document CHEMBL1139139, “Discovery of novel 2,3-diarylfuro[2,3-b]pyridin-4-amines as potent and selective inhibitors of Lck: synthesis, SAR, and pharmacokinetic properties” (Bioorg Med Chem Lett, 2007).
